Molecules are shown by their SMILES.

A short description of this data set: Toxicity liver stage against HepG2, at 10uM. It is filed as cell-based. To be noted: human, HepG2-A16-CD81EGFP cells; read-out: INHIBITION
Further details: test concentration 10 uM, cell line HepG2-A16-CD81EGFP. The method, boiled down:
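Uninfected HepG2-A16-CD81EGFP cells, 3 × 10^3 per well, 1536-well, plated on prespotted compound at 10 μM final, parasite-free screening media added to match infected plates; puromycin 10 μM positive, DMSO 0.5% negative; run in parallel with 48 h PbLuc assay at 37 °C, 5% CO2; viability by CellTiter-Glo luminescence, normalized to controls.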
As to `O=C1N(c2cccnc2)CCC12CCCN(Cc1cccnc1)C2` (stereo not given), the cytotoxicity at 10 µM stood at 0.951%.
Under `Cc1ccc2oc(=O)n(CCC(=O)N3CCCC4(CNC(=O)O4)C3)c2c1` (stereo not given) stands -6%; under `CC(C)C1=NOC2(CCN(S(C)(=O)=O)CC2)C1`, 6.47%.
Turning to `Cc1cc2nc(C(C)C)cc(N(C)CC3CCN(C(C)C)C3)n2n1` (stereo not given), the cytotoxicity at 10 µM came to 7.26%.
Turning to `CNc1ccc(CC2CCCN(C(=O)c3c(C)noc3C)C2)nn1` (stereo not given), the cytotoxicity at 10 µM is -5%.
Take `CC(C)(NC(=O)Cc1ccccc1F)C(C)(C)C(=O)O`: the cytotoxicity at 10 µM was -9.1%.
With `CNC(=O)[C@@H]1C[C@H](N)CN1S(=O)(=O)c1cc(Cl)cc(Cl)c1O`, the cytotoxicity at 10 µM was 1.68%.
Turning to `CC(O)CN(C)C(=O)CCNC(=O)OC(C)(C)C` (stereo not given), the cytotoxicity at 10 µM was -5.32%.
With `CC(C(N)=O)n1nc(-c2cccs2)cc(N)c1=O` (stereo not given), the cytotoxicity at 10 µM came to 6.44%.
With `CC(Cn1cccn1)n1cnc2ccc(F)cc2c1=O` (stereo not given), the cytotoxicity at 10 µM amounted to 0.956%.
With `CCc1n[nH]c(C2CN(C(=O)c3ccsc3)CCO2)n1` (stereo not given), the cytotoxicity at 10 µM was found to be 2.24%.
Next, `O=C(Cn1cc(-n2cccc2)cn1)NCC1CCC1`: 14.7%; `CC(=O)Nc1ccc2c(c1)C1(CCOCC1)C(=O)N2c1ccsc1`: 5.56%; `CN(C(=O)NCCCNc1ccccn1)C1CCS(=O)(=O)C1` (stereo not given): 4.67%.
With `COCC1CN(C(=O)CC2Cc3ccccc3C2)Cc2c1cnn2C` (stereo not given), the cytotoxicity at 10 µM is -75.4%.
For `Cc1noc(C)c1C(=O)N1CC[C@H]2C[C@@H](c3ccncn3)O[C@@H]2C1`, the cytotoxicity at 10 µM is -2.16%.
Under `COc1ccc2c(c1)CCCN2C(=O)CN1CCOC(C)C1` (stereo not given) stands 2.59%.
On to `Cc1cc(OCC(=O)N2CCCC2c2noc(C)n2)no1` (stereo not given), for which the cytotoxicity at 10 µM is -11.1%.
Under `COCC1CC2(CCN(C(N)=O)CC2)CN1Cc1csc(C)n1` (stereo not given) stands 8.98%; under `CN(C)C(=O)CCCNC(=O)C(c1cccc(F)c1)N(C)C` (stereo not given), -25.3%; under `CN1CC(=O)N(c2cccc(F)c2)CC12CCN(Cc1ccco1)C2` (stereo not given), 4.06%.
Consider `Cc1nn(C)c(C)c1CCC(=O)Nc1nnc(C2CC2)s1`, for which the cytotoxicity at 10 µM was -10.1%.
Next, `Cc1cc(C)n(CC2CCCN2Cc2cccc(C#N)c2)n1` (stereo not given): 11.2%; `Cc1nc(C2(O)CCCNCC2)sc1CCOc1ccccc1F` (stereo not given): -36.5%.
Next, `COc1ccccc1CN(C)c1nc2c(cnn2C)c(=O)[nH]1`: 40.6%.
Next, `COc1ccc(Cl)cc1C(=O)N(C)Cc1cc(C)on1`: -22.9%; `CCOc1cccc(NC(=O)c2cnc(C)cn2)n1`: 4.14%.
On to `Cc1cccc(N2CCC3(CCCN3Cc3c(C)nn(C)c3C)CC2)n1`, for which the cytotoxicity at 10 µM was -8.35%.
Under `CN1CCN(Cc2ccncc2)C(=O)C12CCN(Cc1ccsc1)CC2` stands 3.03%.
Next, `O=C(C1CCOCC1)N1C[C@@H]2[C@@H](C1)OCC(=O)N2Cc1ccncc1`: -8.8%; `CC(=O)c1cccc(OCCCC(=O)N(C)Cc2cnn(C)c2)c1`: -3.05%; `O=S(=O)(CCN1CCCC1Cn1cccn1)c1ccccc1` (stereo not given): -11.9%.
Under `CCn1nc2c(cc1=O)CN(Cc1nc(-c3ccccn3)no1)CC2` stands -5.13%.
Consider `COc1cccc(COCC(=O)NC2CCN(CC(N)=O)CC2)c1`, for which the cytotoxicity at 10 µM is -8.47%.
Under `CN(C)C(C(=O)N1CCN(CC(F)(F)F)CC1)c1ccccc1F` (stereo not given) stands -2.42%; under `O=C(c1cc(Cn2ccc3ccccc32)[nH]n1)N1CCOCC1`, -1.01%; under `O=C(NS(=O)(=O)c1cccc(C(F)(F)F)c1)c1cnsn1`, -2.98%.
Under `CC(C)(C)NC(=O)Cn1c(=O)n(Cc2ccco2)c2ncccc21` stands -6%.
Next, `Cc1nc(C2(NCc3ccc(C#N)cc3F)CCCC2)no1`: 2.78%; `CN(CC1COc2ccccc2O1)C(=O)CCn1cncn1` (stereo not given): -7.36%.

Source of the values: ChEMBL document CHEMBL4513216, “Probing the Open Global Health Chemical Diversity Library for Multistage-Active Starting Points for Next-Generation Antimalarials” (ACS Infect Dis, 2020).
